Where a chain is given by its changes, count along the chain named.
Experiments:
saposin B = assay: crystal structure
saposin B (sapB) [1] = target: T1, saposin B (sapB) (Homo sapiens, UniProt P07602); assay: ITC, two sets of independent sites fit; type: binding
T1 sequence (P07602 195-273): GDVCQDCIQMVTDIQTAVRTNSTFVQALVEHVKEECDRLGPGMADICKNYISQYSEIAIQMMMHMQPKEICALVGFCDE
Summary of the method: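 Ligand-into-buffer control titrations were used in the analysis. Integrated heats were plotted against the ligand/sapB dimer molar ratio and fitted to two independent site sets. Strong-site parameters were reported; for the weak set, only n2·K2·ΔH2.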

saposin B (sapB) [2] = target: T2, saposin B (sapB) (Homo sapiens, UniProt P07602, E263A); assay: ITC, two sets of independent sites fit; type: binding
T2 sequence (P07602 195-273 E263A): T1 sequence (P07602 195-273) with E69A

stoichiometry N (saposin B)	Kd (saposin B (sapB) [1]) [µM]	Kd (saposin B (sapB) [2]) [µM]	Compound
2	–	–	saposin B (natural protein)
–	31.8	23.1	CCN(CC)CCC[C@@H](C)Nc1ccnc2cc(Cl)ccc12 [chloroquine]

From PMC5558615 (ChemMedChem, 2015)
